Results reported in ChEMBL document CHEMBL5724801, “EUbOPEN Chemogenomics Library - Multiplex” (2024).
Values joined by “and” are separate entries in the source; they are usually repeats but may differ in a detail not shown here. Identical values can stand only once.

What was measured:
Fibroblast = assay: Multiplex assay against human fibroblast; assay type: toxicity, cell-based
Outline: (§1)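 Live cells carried four stains from seeding: Hoechst33342, BioTracker Green Microtubule Cytoskeleton Dye, MitoTracker Red and Annexin V Alexa Fluor 680. They were imaged on a CQ1 microscope at 37°C and 5% CO2 after compound addition. Using CellPathfinder machine-learning gating, cells were split into Hoechst high-intensity objects or normal cells, normal cells into healthy, pyknosed or fragmented nuclei, and pyknosed cells into mitotic or apoptotic; tubulin, mitochondrial-mass and membrane-permeability phenotypes are per cents of healthy-nucleus cells.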

HEK-293T = assay: Multiplex assay against HEK293T; assay type: toxicity, cell-based; conditions: human; outline: as §1
[1] = 12 h, 1 µM, compound concentration 1 uM
[2] = 12 h, 10 µM, compound concentration 10 uM
[3] = 24 h, 1 µM, compound concentration 1 uM
[4] = 24 h, 10 µM, compound concentration 10 uM
[5] = 48 h, 1 µM, compound concentration 1 uM
[6] = 48 h, 10 µM, compound concentration 10 uM

`Cc1ccc(C(C)(O)c2nc3ccccc3s2)c(C)c1` (configuration not stated) was tested, and the “Population Apoptotic (%)” value (Fibroblast; [1]) was 50% and 44%, the “Population Fragmented Nuclei (%)” value (Fibroblast; [1]) was 8% and 22% and the “Population Healthy Nuclei (%)” value (Fibroblast; [1]) was 78% and 48%. For the same molecule, the “Population Hoechst High Intensity Objects (%)” value (Fibroblast; [1]) was 0% and 5%, the “Population Membrane Permeable-Phenotype (%)” value (Fibroblast; [1]) was 0% and 3% and the “Population Mitochondria Different-Phenotype (%)” value (Fibroblast; [1]) was 5% and 6%. For the same molecule, the “Population Mitotic Cells (%)” value (Fibroblast; [1]) was 50% and 56%, the “Population Normal (%)” value (Fibroblast; [1]) was 99% and 95% and the “Population Pyknosed Nuclei (%)” value (Fibroblast; [1]) was 12% and 29%. The “Population Tubulin-Different-Phenotype (%)” value (Fibroblast; [1]) was 29% and 36%, the “Total Cell Count” value (Fibroblast; [1]) was 125 and 180 and the “Population Apoptotic (%)” value (Fibroblast; [2]) was 44% and 22%. For the same molecule, the “Population Fragmented Nuclei (%)” value (Fibroblast; [2]) was 11% and 31%, the “Population Healthy Nuclei (%)” value (Fibroblast; [2]) was 72% and 43% and the “Population Hoechst High Intensity Objects (%)” value (Fibroblast; [2]) was 1% and 7%. The “Population Membrane Permeable-Phenotype (%)” value (Fibroblast; [2]) was 0% and 15%, the “Population Mitochondria Different-Phenotype (%)” value (Fibroblast; [2]) was 5% and 6% and the “Population Mitotic Cells (%)” value (Fibroblast; [2]) was 56% and 77%. For the same molecule, the “Population Normal (%)” value (Fibroblast; [2]) was 98% and 92%, the “Population Pyknosed Nuclei (%)” value (Fibroblast; [2]) was 16% and 25% and the “Population Tubulin-Different-Phenotype (%)” value (Fibroblast; [2]) was 24% and 60%. The “Total Cell Count” value (Fibroblast; [2]) was 153 and 149, the “Population Apoptotic (%)” value (Fibroblast; [3]) was 31% and 47% and the “Population Fragmented Nuclei (%)” value (Fibroblast; [3]) was 13% and 25%. For the same molecule, the “Population Healthy Nuclei (%)” value (Fibroblast; [3]) was 73% and 54%, the “Population Hoechst High Intensity Objects (%)” value (Fibroblast; [3]) was 0% and 5% and the “Population Membrane Permeable-Phenotype (%)” value (Fibroblast; [3]) was 2% and 11%. The “Population Mitochondria Different-Phenotype (%)” value (Fibroblast; [3]) was 7% and 5%, the “Population Mitotic Cells (%)” value (Fibroblast; [3]) was 68% and 52% and the “Population Normal (%)” value (Fibroblast; [3]) was 99% and 94%. For the same molecule, the “Population Pyknosed Nuclei (%)” value (Fibroblast; [3]) was 13% and 20%, the “Population Tubulin-Different-Phenotype (%)” value (Fibroblast; [3]) was 22% and 43% and the “Total Cell Count” value (Fibroblast; [3]) was 139 and 173. For the same molecule, the “Population Apoptotic (%)” value (Fibroblast; [4]) was 55% and 38%, the “Population Fragmented Nuclei (%)” value (Fibroblast; [4]) was 13% and 27% and the “Population Healthy Nuclei (%)” value (Fibroblast; [4]) was 74% and 46%. For the same molecule, the “Population Hoechst High Intensity Objects (%)” value (Fibroblast; [4]) was 4% and 6%, the “Population Membrane Permeable-Phenotype (%)” value (Fibroblast; [4]) was 3% and 12% and the “Population Mitochondria Different-Phenotype (%)” value (Fibroblast; [4]) was 6% and 9%. For the same molecule, the “Population Mitotic Cells (%)” value (Fibroblast; [4]) was 44% and 61%, the “Population Normal (%)” value (Fibroblast; [4]) was 95% and 93% and the “Population Pyknosed Nuclei (%)” value (Fibroblast; [4]) was 12% and 25%. For the same molecule, the “Population Tubulin-Different-Phenotype (%)” value (Fibroblast; [4]) was 24% and 61%, the “Total Cell Count” value (Fibroblast; [4]) was 152 and 143 and the “Population Apoptotic (%)” value (Fibroblast; [5]) was 33% and 50%. The “Population Fragmented Nuclei (%)” value (Fibroblast; [5]) was 16% and 28%, the “Population Healthy Nuclei (%)” value (Fibroblast; [5]) was 73% and 57% and the “Population Hoechst High Intensity Objects (%)” value (Fibroblast; [5]) was 4% and 3%. For the same molecule, the “Population Membrane Permeable-Phenotype (%)” value (Fibroblast; [5]) was 0% and 5%, the “Population Mitochondria Different-Phenotype (%)” value (Fibroblast; [5]) was 3% and 6% and the “Population Mitotic Cells (%)” value (Fibroblast; [5]) was 66% and 50%. For the same molecule, the “Population Normal (%)” value (Fibroblast; [5]) was 95% and 96%, the “Population Pyknosed Nuclei (%)” value (Fibroblast; [5]) was 9% and 14% and the “Population Tubulin-Different-Phenotype (%)” value (Fibroblast; [5]) was 16% and 39%. For the same molecule, the “Total Cell Count” value (Fibroblast; [5]) was 129 and 174, the “Population Apoptotic (%)” value (Fibroblast; [6]) was 53% and 43% and the “Population Fragmented Nuclei (%)” value (Fibroblast; [6]) was 22% and 34%. For the same molecule, the “Population Healthy Nuclei (%)” value (Fibroblast; [6]) was 68% and 53%, the “Population Hoechst High Intensity Objects (%)” value (Fibroblast; [6]) was 7% and the “Population Membrane Permeable-Phenotype (%)” value (Fibroblast; [6]) was 2% and 7%. For the same molecule, the “Population Mitochondria Different-Phenotype (%)” value (Fibroblast; [6]) was 6% and 7%, the “Population Mitotic Cells (%)” value (Fibroblast; [6]) was 46% and 56% and the “Population Normal (%)” value (Fibroblast; [6]) was 92%. The “Population Pyknosed Nuclei (%)” value (Fibroblast; [6]) was 9% and 12%, the “Population Tubulin-Different-Phenotype (%)” value (Fibroblast; [6]) was 27% and 64% and the “Total Cell Count” value (Fibroblast; [6]) was 156 and 143. For the same molecule, the “Population Apoptotic (%)” value (HEK-293T; [1]) was 30% and 41%, the “Population Healthy Nuclei (%)” value (HEK-293T; [1]) was 72% and 79% and the “Population Hoechst High Intensity Objects (%)” value (HEK-293T; [1]) was 4% and 5%. For the same molecule, the “Population Membrane Permeable-Phenotype (%)” value (HEK-293T; [1]) was 1% and 0%, the “Population Mitochondria Different-Phenotype (%)” value (HEK-293T; [1]) was 36% and 63% and the “Population Mitotic Cells (%)” value (HEK-293T; [1]) was 70% and 58%. The “Population Normal (%)” value (HEK-293T; [1]) was 95% and 94%, the “Population Pyknosed Nuclei (%)” value (HEK-293T; [1]) was 8% and 16% and the “Population Tubulin-Different-Phenotype (%)” value (HEK-293T; [1]) was 30% and 25%. The “Total Cell Count” value (HEK-293T; [1]) was 483 and 308, the “Population Apoptotic (%)” value (HEK-293T; [2]) was 56% and 36% and the “Population Fragmented Nuclei (%)” value (HEK-293T; [2]) was 5% and 7%. For the same molecule, the “Population Healthy Nuclei (%)” value (HEK-293T; [2]) was 82% and 78%, the “Population Hoechst High Intensity Objects (%)” value (HEK-293T; [2]) was 8% and 7% and the “Population Membrane Permeable-Phenotype (%)” value (HEK-293T; [2]) was 0%. The “Population Mitochondria Different-Phenotype (%)” value (HEK-293T; [2]) was 62% and 72%, the “Population Mitotic Cells (%)” value (HEK-293T; [2]) was 43% and 63% and the “Population Normal (%)” value (HEK-293T; [2]) was 91% and 92%. For the same molecule, the “Population Pyknosed Nuclei (%)” value (HEK-293T; [2]) was 12% and 13%, the “Population Tubulin-Different-Phenotype (%)” value (HEK-293T; [2]) was 44% and 25% and the “Total Cell Count” value (HEK-293T; [2]) was 412 and 318. For the same molecule, the “Population Apoptotic (%)” value (HEK-293T; [3]) was 26% and 32%, the “Population Fragmented Nuclei (%)” value (HEK-293T; [3]) was 18% and 6% and the “Population Healthy Nuclei (%)” value (HEK-293T; [3]) was 73% and 85%. For the same molecule, the “Population Hoechst High Intensity Objects (%)” value (HEK-293T; [3]) was 3%, the “Population Membrane Permeable-Phenotype (%)” value (HEK-293T; [3]) was 1% and 0% and the “Population Mitochondria Different-Phenotype (%)” value (HEK-293T; [3]) was 15% and 36%. For the same molecule, the “Population Mitotic Cells (%)” value (HEK-293T; [3]) was 73% and 67%, the “Population Normal (%)” value (HEK-293T; [3]) was 96% and the “Population Pyknosed Nuclei (%)” value (HEK-293T; [3]) was 8% and 7%. The “Population Tubulin-Different-Phenotype (%)” value (HEK-293T; [3]) was 11% and 16%.
